Article PMC3425077 (Indian Journal of Pharmaceutical Sciences, 2011)

Experiments:
Format in all cases: in vivo
adrenal gland weight = test: Adrenal weight change method; conditions: suppression of adrenal gland weight; dose mg/Kg b.w.: Std (Aspirin) 200, 4a-4d 100, 4e 200, 4f 75
In short: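 Adrenal weight change was one of the anti-inflammatory methods. Treated groups were compared with a control group of animals by Student's t test and marked significant or non-significant.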

[1] = tested on: radiant heat induced rat tail flick; test: Radiant heat induced rat tail flick method; conditions: dose mg/Kg b.w.: Std (Aspirin) 200, 4a-4d 100, 4e 200, 4f 75
In short: (§1)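 Animals given test compound or standard were compared with a control group of animals. Significance of the differences between treatment and control was assessed by Student's t test.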

[2] = tested on: carrageenan induced rat paw edema; test: Carrageenan induced rat paw edema method; conditions: dose mg/Kg b.w.: Std (Aspirin) 200, 4a-4d 100, 4e 200, 4f 75
In short: as §1

ulcers = test: Ulcerogenic activity, arbitrary scoring of ulcer severity; conditions: dose mg/Kg b.w.: Std (Aspirin) 200, 4a-4d 100, 4e 200, 4f 75

CC(=O)Oc1ccccc1C(=O)O [Aspirin]
Antiinflammatory activity Percentage inhibition Adrenal weight method (adrenal gland weight): 50.13% | Analgesic activity percent protection Rat tail flicK method [1]: 49.39% | Antiinflammatory activity Percentage inhibition Carrageenan method 1 h ([2]; after 1 h): 54.84% | Antiinflammatory activity Percentage inhibition Carrageenan method 3 h ([2]; after 3 h): 55.05% | Antiinflammatory activity Percentage inhibition Carrageenan method 5 h ([2]; after 5 h): 73.81% | Ulcer index (ulcers): 43.33
